The subject of test [1] is MCF7. Put plainly: Antiproliferative activity against human MCF7 cells after 72 hrs by MTT assay. It counts as functional, cell-based. Conditions: MCF7, 72 h. In a few lines: (§1)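 Cells grown in vitro with test agent; growth inhibition read by MTT assay; IC50 taken as concentration inhibiting tumor cell proliferation by 50%.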
On the technique in general: Formazan colour is commonly taken as a measure of viable cells.

A short description of test [2]: Antiproliferative activity against human SW620 cells after 72 hrs by MTT assay. Conditions: SW-620, 72 h. It counts as functional, cell-based. Put shortly:
as §1

The test system of another test is HeLa. As to the kind of experiment: Antiproliferative activity against human HeLa cells after 72 hrs by MTT assay. Format: functional, cell-based. In a few lines:
as §1

A further test relates to BJ. As to the kind of experiment: Antiproliferative activity against human BJ cells after 72 hrs by MTT assay. Format: cell-based. Put shortly:
as §1

Test [3] deals with MCF7. As to the kind of experiment: Induction of apoptosis in human MCF7 cells assessed as early apoptotic cells at IC50 after 24 hrs by annexinV/propidium iodide staining based fluorescence analysis (reference value: 8.7 %). It counts as functional.
Test [4] has as its system MCF7. As to the kind of experiment: Induction of apoptosis in human MCF7 cells assessed as late apoptotic cells at IC50 after 24 hrs by annexinV/propidium iodide staining based fluorescence analysis (reference value: 7.5 %). Format: functional.
Test [5] has as its system MCF7. As to the kind of experiment: Induction of apoptosis in human MCF7 cells assessed as necrotic cells at IC50 after 24 hrs by annexinV/propidium iodide staining based fluorescence analysis (reference value: 9.4 %). It counts as functional.
Test [6] concerns MCF7. As to the kind of experiment: Induction of apoptosis in human MCF7 cells assessed as early apoptotic cells at IC50 after 48 hrs by annexinV/propidium iodide staining based fluorescence analysis (reference value: 36.1 %). Format: functional.
The test system of test [7] is MCF7. Put plainly: Induction of apoptosis in human MCF7 cells assessed as late apoptotic cells at IC50 after 48 hrs by annexinV/propidium iodide staining based fluorescence analysis (reference value: 27.7 %). It counts as functional.
Test [8] concerns MCF7. Put plainly: Induction of apoptosis in human MCF7 cells assessed as necrotic cells at IC50 after 48 hrs by annexinV/propidium iodide staining based fluorescence analysis (reference value: 25.4 %). It counts as functional.
Test [9] deals with MCF7. Put plainly: Effect on SK1 expression in human MCF7 cells at IC50 after 24 hrs by western blot analysis. It counts as functional, cell-based.
Test [10] has as its system MCF7. Put plainly: Downregulation of ASAH1 expression in human MCF7 cells at IC50 after 24 hrs by western blot analysis. Format: functional, cell-based. On the technique in general: A western blot detects proteins with antibodies after separation by electrophoresis.
In test [11] the target is T1, 17-beta-hydroxysteroid dehydrogenase type 1 (Homo sapiens) (UniProt P14061).
T1 sequence (whole entry): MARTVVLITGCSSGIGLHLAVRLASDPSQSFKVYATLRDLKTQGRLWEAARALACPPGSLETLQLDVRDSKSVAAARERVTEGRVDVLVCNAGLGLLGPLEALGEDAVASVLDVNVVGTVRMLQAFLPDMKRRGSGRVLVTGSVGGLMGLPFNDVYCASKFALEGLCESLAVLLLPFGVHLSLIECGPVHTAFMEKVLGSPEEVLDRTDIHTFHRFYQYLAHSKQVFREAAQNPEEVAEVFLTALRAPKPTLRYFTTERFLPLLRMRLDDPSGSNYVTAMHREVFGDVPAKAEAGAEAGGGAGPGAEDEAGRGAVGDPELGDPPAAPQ
Put plainly: Inhibition of 17beta-HSD1 in human MCF7 cells at IC50 after 24 hrs by ELISA. Format: cell-based. (In general: In an ELISA, binding on a coated surface is turned into a signal by an enzyme label.)

Test [12] deals with T1, 17-beta-hydroxysteroid dehydrogenase type 1 (Homo sapiens). Put plainly: Inhibition of 17beta-HSD1 in human MCF7 cells at 5XIC50 after 24 hrs by ELISA. It counts as cell-based.

Calls of active or inactive are those of the source. No cut-off for these calls is given here.

The term IC50 denotes the point on the concentration scale where inhibition reaches its midpoint. `CC(C)(C)C#Cc1cn(CCC(CO)CO)c(=O)[nH]c1=O`: the IC50 in the test on MCF7 [1] was 95.9 µM; in [2] it was more than 100 µM; with HeLa it was more than 100 µM; in the test with BJ it was 58.2 µM.

On to `CCCCCCCCC#Cc1cn(CCC(COC(C)=O)COC(C)=O)c(=O)n(C(=O)c2ccccc2)c1=O`, for which the IC50 was 28.9 µM in the test on MCF7 [1], 65.8 µM in test [2], 32.4 µM with HeLa and more than 100 µM in the test on BJ.

Regarding `CCCCCC#Cc1cn(CCC(CO)CO)c(=O)[nH]c1=O`, the IC50 with MCF7 [1] was 37.8 µM; in test [2] it was more than 100 µM; in the test on HeLa it was 76.3 µM.

For `CC(=O)OCC(CCn1cc(C#CC(C)(C)C)c(=O)n(C(=O)c2ccccc2)c1=O)COC(C)=O`, the IC50 in the test with MCF7 [1] is 67.1 µM; in test [2], more than 100 µM; with HeLa, 71.5 µM; in the test with BJ, 36.9 µM.

On to `O=c1[nH]c(=O)n(CCC(CO)CO)cc1C#Cc1cc(F)cc(F)c1`, for which the IC50 with MCF7 [1] was 63.1 µM; in test [2], more than 100 µM; in the test on HeLa, 31.2 µM; in the test on BJ, more than 100 µM.

In the case of `O=c1[nH]c(=O)n(CCC(CO)CO)cc1C#CCc1ccccc1`, the half-inhibitory concentration (IC50) is more than 100 µM in the test with MCF7 [1], 72.4 µM in test [2], 63.8 µM in the test on HeLa and more than 100 µM in the test on BJ.

Regarding `CCCCCCCCC#Cc1cn(CCC(CO)CO)c(=O)[nH]c1=O`, the IC50 in the test on MCF7 [1] was 40.3 µM; in test [2], more than 100 µM; with HeLa it was 58.9 µM.

Consider `CC(=O)OCC(CCn1cc(C#CCCCCl)c(=O)n(C(=O)c2ccccc2)c1=O)COC(C)=O`, for which the IC50 in the test with MCF7 [1] is 21 µM; in [2], more than 100 µM; in the test with HeLa it was 52.8 µM.

With `O=c1[nH]c(=O)n(CCC(CO)CO)cc1C#CCCCCl`, the 50% inhibitory concentration (IC50) in the test on MCF7 [1] was 35.2 µM; in test [2], more than 100 µM; in the test on HeLa, more than 100 µM.

`CC(=O)OCC(CCn1cc(C#Cc2ccc(Br)cc2)c(=O)n(C(=O)c2ccccc2)c1=O)COC(C)=O`: the half-maximal inhibitory concentration (IC50) is 28.9 µM with MCF7 [1], more than 100 µM in test [2], 47.2 µM in the test on HeLa and 37.6 µM with BJ.

With `CCCCCC#Cc1cn(CCC(COC(C)=O)COC(C)=O)c(=O)n(C(=O)c2ccccc2)c1=O`, the IC50 in the test on MCF7 [1] turned out to be 62.2 µM; in test [2], 40.7 µM; in the test on HeLa, 53.7 µM.

In the case of `O=c1[nH]c(=O)n(CCC(CO)CO)cc1C#Cc1ccc(Br)cc1`, the IC50 in the test on MCF7 [1] is 46 µM; in test [2], more than 100 µM; with HeLa, 67.7 µM; in the test with BJ it was more than 100 µM.

For the compound `CC(=O)OCC(CCn1cc(C#CC2CC2)c(=O)n(C(=O)c2ccccc2)c1=O)COC(C)=O`, the concentration for half-maximal inhibition (IC50) in the test with MCF7 [1] was 0.1 µM; in test [2] it was more than 100 µM; in the test with HeLa it was more than 100 µM; in the test on BJ it was 0.3 µM. Further, the Activity in the test with MCF7 [3] came out at 10.9%; in the test with MCF7 [4], 36.6%; in the test with MCF7 [5], 34.1%; with MCF7 [6] it was 20.9%; with MCF7 [7], 24.4%; with MCF7 [8], 31.6%. Besides, the result in the test on MCF7 [9] was inactive. In addition, the inhibition result with MCF7 [10] was “Active”.

In the case of `CCCCCc1ccc(C#Cc2cn(CCC(CO)CO)c(=O)[nH]c2=O)cc1`, the values for the IC50 (with MCF7 [1]; in test [2]; in the test with HeLa) were 26.8 µM, more than 100 µM and 48.2 µM, respectively.

As for `CC(=O)OCC(CCn1cc(C#Cc2cc(F)cc(F)c2)c(=O)n(C(=O)c2ccccc2)c1=O)COC(C)=O`, the half-maximal inhibitory concentration (IC50) with MCF7 [1] was 28.9 µM; in test [2], more than 100 µM; in the test with HeLa it was 64.5 µM; in the test on BJ, 46.6 µM.

On to `CC(=O)OCC(CCn1cc(C#CCc2ccccc2)c(=O)n(C(=O)c2ccccc2)c1=O)COC(C)=O`, for which the IC50 in the test on MCF7 [1] was found to be 26.8 µM; in [2] it was 36.4 µM; in the test on HeLa, 29.9 µM.

On to `O=c1[nH]c(=O)n(CCC(CO)CO)cc1-c1cccs1`, for which the results for the half-inhibitory concentration (IC50) (in the test on MCF7 [1]; in test [2]; in the test with HeLa) were 6 µM, more than 100 µM and 7.8 µM, respectively. In addition, the Activity amounted to 32.8% in the test on MCF7 [3]; 33.6% with MCF7 [4]; 26.2% in the test with MCF7 [5]; 54.9% in the test with MCF7 [6]; 22.9% in the test with MCF7 [7]; 13.1% with MCF7 [8]. Also, in the test on MCF7 [9], the result was inactive. Moreover, the inhibition entry in the test on MCF7 [10] was “inactive”. Besides, the inhibition result in test [11] and in test [12] was “Active” each time.

`CCCCCc1ccc(C#Cc2cn(CCC(COC(C)=O)COC(C)=O)c(=O)n(C(=O)c3ccccc3)c2=O)cc1`: the half-maximal inhibitory concentration (IC50) in the test with MCF7 [1] is 0.1 µM; in test [2], more than 100 µM; in the test on HeLa it was 79.1 µM; in the test on BJ it was 17.6 µM. Further, the Activity amounted to 41.7% in the test on MCF7 [3]; 28.3% in the test with MCF7 [4]; 34.6% in the test with MCF7 [5]; 28.2% in the test with MCF7 [6]; 24.1% with MCF7 [7]; 37.9% in the test with MCF7 [8]. Also, the result in the test with MCF7 [9] was inactive. In addition, the inhibition result in the test with MCF7 [10] was “Active”.

In the case of `O=c1[nH]cc(F)c(=O)[nH]1` [FLUOROURACIL], the half-inhibitory concentration (IC50) with MCF7 [1] was 0.09 µM; in [2], 0.79 µM; with HeLa, more than 100 µM.

In the case of `O=c1[nH]c(=O)n(CCC(CO)CO)cc1C#CC1CC1`, the concentration for half-maximal inhibition (IC50) (in the test with MCF7 [1]; in test [2]; with HeLa) was more than 100 µM in each case.

As for `O=c1[nH]c(=O)n(CCC(CO)CO)cc1-c1ccco1`, the IC50 with MCF7 [1] is less than 0.01 µM; in [2] it was more than 100 µM; in the test with HeLa it was more than 100 µM; in the test on BJ it was 0.5 µM. For the same compound, the Activity in the test on MCF7 [3] came out at 20.4%; with MCF7 [4], 19.7%; with MCF7 [5], 34%; in the test with MCF7 [6] it was 39.3%; in the test on MCF7 [7] it was 18%; with MCF7 [8] it was 28.7%. Besides, the outcome with MCF7 [9] was inactive. Further, the inhibition entry (in the test with MCF7 [10]; in test [11]; in [12]) was “inactive” in each case.

Values taken from ChEMBL document CHEMBL3758077, “Discovery of New Acid Ceramidase-Targeted Acyclic 5-Alkynyl and 5-Heteroaryl Uracil Nucleosides” (ACS Med Chem Lett, 2015).
